The values below come from ChEMBL document CHEMBL3870320, “Yakushinamides, Polyoxygenated Fatty Acid Amides That Inhibit HDACs and SIRTs, from the Marine Sponge Theonella swinhoei” (J Nat Prod, 2016).

As a reminder, the IC50 is the point on the concentration scale where inhibition reaches its midpoint.

Experiment [1] has as its target T1, NAD-dependent protein deacetylase sirtuin-1 (Homo sapiens) (UniProt Q96EB6).
T1 sequence (whole entry): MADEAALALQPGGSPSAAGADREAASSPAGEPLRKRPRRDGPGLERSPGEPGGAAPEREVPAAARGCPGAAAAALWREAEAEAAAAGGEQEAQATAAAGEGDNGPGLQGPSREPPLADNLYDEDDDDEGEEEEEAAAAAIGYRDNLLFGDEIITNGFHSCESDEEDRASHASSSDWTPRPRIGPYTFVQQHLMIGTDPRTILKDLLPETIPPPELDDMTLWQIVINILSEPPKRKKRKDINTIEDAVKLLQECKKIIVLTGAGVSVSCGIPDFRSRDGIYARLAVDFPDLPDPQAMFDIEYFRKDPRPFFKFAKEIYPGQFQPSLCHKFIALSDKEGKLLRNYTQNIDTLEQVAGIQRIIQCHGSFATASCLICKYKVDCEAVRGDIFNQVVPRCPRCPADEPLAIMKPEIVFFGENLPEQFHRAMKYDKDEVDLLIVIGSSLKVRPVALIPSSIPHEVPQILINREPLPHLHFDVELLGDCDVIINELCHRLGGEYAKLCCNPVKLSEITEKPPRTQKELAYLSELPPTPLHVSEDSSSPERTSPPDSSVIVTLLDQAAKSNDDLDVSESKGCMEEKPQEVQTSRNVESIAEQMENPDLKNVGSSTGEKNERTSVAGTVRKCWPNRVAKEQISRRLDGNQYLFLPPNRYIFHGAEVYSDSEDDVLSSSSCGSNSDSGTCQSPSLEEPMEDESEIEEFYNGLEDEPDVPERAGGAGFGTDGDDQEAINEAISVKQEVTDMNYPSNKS
As to the kind of experiment: Inhibition of recombinant human SIRT1 expressed in Escherichia coli BL21 (DE3) assessed as formation of amino methyl coumarin from Ac-RHKK(Ac)-MCA and NAD measured after 60 mins by fluorescence analysis. The method in brief:
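SIRT1 was expressed from pCold TF in E. coli BL21 (DE3) with 0.3 mM IPTG at 16 °C for 24 h, and the (His)6 protein was purified by nickel affinity then anion exchange. Assay used 100 μM Ac-RHKK(Ac)-MCA and 1 mM NAD (final) in Tris-HCl pH 9.0 buffer for 60 min at 37 °C. Trypsin was added for 15 min, and fluorescence was read at ex 370/em 460 nm.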

Experiment [2] addresses Histone deacetylase 1 (Homo sapiens) (UniProt Q13547). The experiment can be described thus: Inhibition of human FLAG-tagged HDAC1 expressed in human 293T cells assessed as formation of amino methyl coumarin from Ac-KGLGK(Ac)-MCA measured after 30 mins by fluorescence analysis. Format: cell-based.
The target in experiment [3] is T2, Protein deacetylase HDAC6 (Homo sapiens) (UniProt Q9UBN7).
T2 sequence (whole entry): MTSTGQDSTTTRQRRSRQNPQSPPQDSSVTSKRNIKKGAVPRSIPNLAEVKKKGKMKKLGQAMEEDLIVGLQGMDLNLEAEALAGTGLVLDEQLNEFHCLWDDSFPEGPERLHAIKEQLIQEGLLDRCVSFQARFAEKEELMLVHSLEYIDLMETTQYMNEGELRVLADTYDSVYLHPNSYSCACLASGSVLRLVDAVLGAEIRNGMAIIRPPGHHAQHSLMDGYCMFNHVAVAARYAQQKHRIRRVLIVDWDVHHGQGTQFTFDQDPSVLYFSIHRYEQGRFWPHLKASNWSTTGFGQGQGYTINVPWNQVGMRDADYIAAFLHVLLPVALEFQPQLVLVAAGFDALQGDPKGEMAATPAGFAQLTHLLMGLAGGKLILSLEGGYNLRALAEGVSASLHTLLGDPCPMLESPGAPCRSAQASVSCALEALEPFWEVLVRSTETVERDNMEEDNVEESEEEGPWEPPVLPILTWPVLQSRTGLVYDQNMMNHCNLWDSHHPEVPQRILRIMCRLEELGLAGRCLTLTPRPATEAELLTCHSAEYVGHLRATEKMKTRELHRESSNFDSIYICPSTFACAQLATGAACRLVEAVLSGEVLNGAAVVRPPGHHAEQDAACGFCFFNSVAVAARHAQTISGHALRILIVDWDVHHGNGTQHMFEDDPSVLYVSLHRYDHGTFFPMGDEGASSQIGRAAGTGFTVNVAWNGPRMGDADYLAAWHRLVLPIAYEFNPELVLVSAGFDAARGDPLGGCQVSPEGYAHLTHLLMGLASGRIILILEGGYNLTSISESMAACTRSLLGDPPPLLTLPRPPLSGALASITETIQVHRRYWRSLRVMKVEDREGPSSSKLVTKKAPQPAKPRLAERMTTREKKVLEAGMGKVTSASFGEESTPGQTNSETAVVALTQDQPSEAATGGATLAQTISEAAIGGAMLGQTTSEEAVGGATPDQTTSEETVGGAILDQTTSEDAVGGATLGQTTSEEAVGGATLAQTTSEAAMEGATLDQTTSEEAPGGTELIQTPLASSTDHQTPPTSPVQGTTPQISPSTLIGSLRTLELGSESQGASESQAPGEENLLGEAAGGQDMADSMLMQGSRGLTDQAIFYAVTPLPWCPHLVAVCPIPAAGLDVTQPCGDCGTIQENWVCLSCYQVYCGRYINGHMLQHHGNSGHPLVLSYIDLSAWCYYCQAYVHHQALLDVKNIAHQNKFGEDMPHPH
The experiment can be described thus: Inhibition of human FLAG-tagged HDAC6 expressed in human 293T cells assessed as formation of amino methyl coumarin from Ac-KGLGK(Ac)-MCA measured after 30 mins by fluorescence analysis. In kind it is cell-based.

The target of experiment [4] is Histone deacetylase 4 (Homo sapiens) (UniProt P56524). As to the kind of experiment: Inhibition of human FLAG-tagged HDAC4 expressed in human 293T cells assessed as formation of amino methyl coumarin from Ac-KGLGK(Ac)-MCA measured after 30 mins by fluorescence analysis. Format: cell-based.
Chain of Histone deacetylase 4 (Homo sapiens) (P56524 whole entry): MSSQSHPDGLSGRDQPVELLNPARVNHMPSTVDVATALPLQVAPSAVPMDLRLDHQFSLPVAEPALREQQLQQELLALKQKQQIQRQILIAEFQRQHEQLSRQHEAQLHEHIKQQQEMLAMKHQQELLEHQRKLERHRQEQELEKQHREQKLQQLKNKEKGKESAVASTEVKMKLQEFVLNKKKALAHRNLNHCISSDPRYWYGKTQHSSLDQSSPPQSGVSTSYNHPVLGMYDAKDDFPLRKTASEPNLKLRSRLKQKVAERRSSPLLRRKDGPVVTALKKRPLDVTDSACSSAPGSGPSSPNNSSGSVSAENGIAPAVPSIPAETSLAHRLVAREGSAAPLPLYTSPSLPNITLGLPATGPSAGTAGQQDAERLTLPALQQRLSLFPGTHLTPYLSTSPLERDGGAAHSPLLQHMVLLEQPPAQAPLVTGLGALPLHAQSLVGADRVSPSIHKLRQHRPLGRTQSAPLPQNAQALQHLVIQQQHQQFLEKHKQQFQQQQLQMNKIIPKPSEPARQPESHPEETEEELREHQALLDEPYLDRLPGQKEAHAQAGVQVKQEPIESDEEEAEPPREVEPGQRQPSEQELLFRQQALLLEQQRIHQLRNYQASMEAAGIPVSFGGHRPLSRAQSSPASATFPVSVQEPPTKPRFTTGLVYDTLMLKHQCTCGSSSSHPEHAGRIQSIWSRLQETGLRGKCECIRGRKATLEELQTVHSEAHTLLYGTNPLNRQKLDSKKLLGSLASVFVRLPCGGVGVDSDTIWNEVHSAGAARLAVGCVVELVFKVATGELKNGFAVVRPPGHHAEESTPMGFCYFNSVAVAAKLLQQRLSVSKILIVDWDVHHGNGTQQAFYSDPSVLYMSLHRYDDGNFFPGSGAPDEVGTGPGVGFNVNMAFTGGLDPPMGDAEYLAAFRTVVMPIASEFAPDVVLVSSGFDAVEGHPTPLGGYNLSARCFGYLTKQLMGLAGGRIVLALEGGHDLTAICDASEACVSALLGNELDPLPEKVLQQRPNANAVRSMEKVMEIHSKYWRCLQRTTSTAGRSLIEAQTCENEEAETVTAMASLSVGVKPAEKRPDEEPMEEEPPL
Experiment [5] concerns the target T3, NAD-dependent protein deacetylase sirtuin-3, mitochondrial (Homo sapiens) (UniProt Q9NTG7).
T3 sequence (whole entry): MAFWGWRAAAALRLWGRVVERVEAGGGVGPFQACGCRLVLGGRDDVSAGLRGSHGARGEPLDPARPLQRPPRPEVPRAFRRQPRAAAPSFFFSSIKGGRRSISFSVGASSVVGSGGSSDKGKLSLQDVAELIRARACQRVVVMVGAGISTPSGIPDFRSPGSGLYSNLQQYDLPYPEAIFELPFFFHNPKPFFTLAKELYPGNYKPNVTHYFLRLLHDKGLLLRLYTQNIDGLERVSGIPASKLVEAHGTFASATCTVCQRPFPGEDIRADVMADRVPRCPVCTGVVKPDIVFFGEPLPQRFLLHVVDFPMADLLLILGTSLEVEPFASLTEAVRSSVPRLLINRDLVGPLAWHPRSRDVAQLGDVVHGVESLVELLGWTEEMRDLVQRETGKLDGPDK
The experiment can be described thus: Inhibition of recombinant human His-tagged SIRT3 (118 to 399 residues) expressed in Escherichia coli BL21 (DE3) assessed as formation of amino methyl coumarin from Ac-VSTPVK(Ac)-MCA and NAD measured after 60 mins by fluorescence analysis. In short, it runs like this:
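His-tagged recombinant SIRT3 incubated with 100 μM Ac-VSTPVK(Ac)-MCA and NAD (final 1 mM) in 50 mM Tris-HCl pH 9.0, 4 mM MgCl2, 0.2 mM DTT for 60 min at 37 °C. Trypsin (final 20 mg/mL) was added and the mixture held 15 min more at 37 °C. Fluorescence of freed aminomethylcoumarin measured at ex 370/em 460 nm.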

Experiment [6] addresses T4, NAD-dependent protein deacetylase sirtuin-2 (Homo sapiens) (UniProt Q8IXJ6).
T4 sequence (whole entry): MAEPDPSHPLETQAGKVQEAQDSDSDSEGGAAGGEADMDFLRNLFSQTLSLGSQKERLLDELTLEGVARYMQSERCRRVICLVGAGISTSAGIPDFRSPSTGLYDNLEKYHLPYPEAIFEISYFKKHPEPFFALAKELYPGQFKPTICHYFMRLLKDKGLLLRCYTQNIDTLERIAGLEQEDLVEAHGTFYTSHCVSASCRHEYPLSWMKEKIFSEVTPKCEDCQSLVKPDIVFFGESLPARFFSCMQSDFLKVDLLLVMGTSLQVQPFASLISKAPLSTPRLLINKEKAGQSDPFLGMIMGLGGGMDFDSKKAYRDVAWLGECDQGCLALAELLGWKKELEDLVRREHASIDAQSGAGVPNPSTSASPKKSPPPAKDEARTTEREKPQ
As to the kind of experiment: Inhibition of recombinant human GST-tagged SIRT2 catalytic domain using Ac-RHKK(Ac)-MCA assessed as formation of amino methyl coumarin from Ac-RHKK(Ac)-MCA and NAD measured after 60 mins by fluorescence analysis. In short, it runs like this: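 Recombinant GST-fused SIRT2 catalytic domain with 100 μM Ac-RHKK(Ac)-MCA and NAD (final 1 mM) in 50 mM Tris-HCl pH 9.0, 4 mM MgCl2, 0.2 mM DTT, 60 min at 37 °C. Trypsin (final 20 mg/mL) then added for 15 min at 37 °C. Released aminomethylcoumarin fluorescence read at ex 370/em 460 nm.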

A value given as a limit tells only on which side of the number the result lay.

Chain of Histone deacetylase 1 (Homo sapiens) (Q13547 whole entry): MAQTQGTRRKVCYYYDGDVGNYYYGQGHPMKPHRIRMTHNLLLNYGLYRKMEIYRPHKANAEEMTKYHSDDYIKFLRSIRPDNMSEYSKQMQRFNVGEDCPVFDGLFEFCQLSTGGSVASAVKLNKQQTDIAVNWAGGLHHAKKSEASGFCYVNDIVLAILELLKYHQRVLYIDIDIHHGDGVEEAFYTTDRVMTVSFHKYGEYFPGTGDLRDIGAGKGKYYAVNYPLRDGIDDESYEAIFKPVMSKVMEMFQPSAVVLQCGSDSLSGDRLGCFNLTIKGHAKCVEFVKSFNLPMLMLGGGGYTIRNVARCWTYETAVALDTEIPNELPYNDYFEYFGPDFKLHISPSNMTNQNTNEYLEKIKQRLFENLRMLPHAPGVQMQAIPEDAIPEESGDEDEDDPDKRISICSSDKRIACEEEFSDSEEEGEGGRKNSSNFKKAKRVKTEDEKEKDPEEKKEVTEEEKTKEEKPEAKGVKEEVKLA

`CCCCCCC[C@@H](C)C[C@@H](O)CCCCCCC[C@@H](CCCC[C@@H](OC(C)=O)[C@@H](OC(C)=O)[C@H](CCCCCCC(=O)N1CCC[C@H]1C(=O)OC)OC(C)=O)OS(=O)(=O)O`: the IC50 in experiment [1] is 16 µM; in experiment [2], 26 µM; in experiment [3], over 200 µM; in experiment [4], over 200 µM; in experiment [5], 79 µM; in experiment [6], over 200 µM.

Turning to `CCCCCC[C@@H](C)[C@@H](CCCCCCCC(O)CCCC[C@@H](OC(C)=O)[C@@H](OC(C)=O)[C@H](CCCCCCC(=O)N1CCC[C@H]1C(=O)OC)OC(C)=O)OS(=O)(=O)O` (some centres not stated), the IC50 in experiment [1] turned out to be 34 µM; in experiment [2], 29 µM; in experiment [3], 52 µM; in experiment [4] it was 75 µM; in experiment [5], 78 µM; in experiment [6], 150 µM.
